Data set [1] can be described thus: Drug uptake in mitochondria of human NCTC-2544 cells at 10 uM after 2 hrs by fluorescence microphotography. To be noted: nctc-2544, 2 h. It is filed as ADME. A digest of the protocol:
(§1)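 NCTC-2544 cells attached in Petri dishes, given compound at 10 μM for 2 h, washed with HBSS. Then 30 min with Rhodamine 123 (mitochondria), LysoTracker RED, CellMask Orange (plasma membrane) or ER-Tracker. Blue compound fluorescence overlaid on probe images by video-confocal microscopy.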

A short description of data set [2]: Drug uptake in cytoplasm of human NCTC-2544 cells at 10 uM after 2 hrs by fluorescence microphotography. To be noted: nctc-2544, 2 h. Format: ADME, cell-based. The gist of the method: as §1
In data set [3] the test system is Jurkat. Nature of the data set: Phototoxicity in 3.75 J/cm'2 UV-A irradiated human Jurkat cells after 72 hrs by MTT assay. Format: functional, cell-based. The note with it: light or radiation study. The gist of the method: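 Jurkat cells (8 × 10³/well) in RPMI-1640 with 10% FBS, held 18 h at 37 °C, 5% CO2. Compound stock in DMSO was diluted in HBSS pH 7.2 and added for 30 min at 37 °C. Cells were UV-A irradiated (lamp mainly 365 nm, 4.0 mW/cm²), then returned to medium for 72 h. MTT readout. IC50 is the mean ± SEM of three experiences.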
(Formazan colour is commonly taken as a measure of viable cells.)

Data set [4] relates to LoVo. The data set can be described thus: Phototoxicity in 2.5 J/cm'2 UV-A irradiated human LoVo cells after 72 hrs by MTT assay. The note with it: light or radiation study. Format: functional, cell-based. A digest of the protocol:
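HL-60 and Jurkat (8×10³/well, RPMI-1640) and MCF-7, LoVo, NCTC-2544 (5×10³/well; DMEM or Ham's F12) preincubated 18 h at 37 °C, 5% CO₂. Compound in DMSO diluted in HBSS pH 7.2, 30 min at 37 °C, then UV-A at 2.5 or 3.75 J/cm². Medium replaced, 72 h incubation, MTT read-out. IC50 as mean ± SEM of three experiments.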

Data set [5] deals with MCF7. The data set can be described thus: Phototoxicity in 2.5 J/cm'2 UV-A irradiated human MCF7 cells assessed as cell viability after 72 hrs by MTT assay in presence of radical scavenger mannitol. Format: functional, cell-based. The gist of the method:
(§2)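 MCF-7 cells given compound plus scavenger in HBSS, 30 min at 37 °C, then UV-A (2.5 J/cm², 365 nm lamp). Medium replaced; viability by MTT after 72 h. Means ± SEM of at least three independent experiments.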

The subject of data set [6] is MCF7. Nature of the data set: Phototoxicity in 2.5 J/cm'2 UV-A irradiated human MCF7 cells assessed as cell viability after 72 hrs by MTT assay in presence of radical scavenger DABCO. Format: functional, cell-based. A digest of the protocol:
as §2

In data set [7] the test system is MCF7. The data set can be described thus: Phototoxicity in 2.5 J/cm'2 UV-A irradiated human MCF7 cells assessed as cell viability after 72 hrs by MTT assay in presence of radical scavenger GSH. Format: functional, cell-based. A digest of the protocol:
as §2

The test system of data set [8] is MCF7. The data set can be described thus: Phototoxicity in 2.5 J/cm'2 UV-A irradiated human MCF7 cells assessed as cell viability after 72 hrs by MTT assay in presence of radical scavenger BHA. It is filed as functional, cell-based. A digest of the protocol:
as §2

Data set [9] relates to Jurkat. Nature of the data set: Induction of apoptosis in 3.75 J/cm'2 UV-A irradiated human Jurkat cells assessed as viable cells at 5 uM after 24 hrs by Annexin-V-FITC and propidium iodide based flow cytometry (reference value: 91 %). It is filed as functional. To be noted: light or radiation study, read-out: Activity.
Data set [10] has as its system Jurkat. The data set can be described thus: Induction of apoptosis in 3.75 J/cm'2 UV-A irradiated human Jurkat cells assessed as late apoptotic cells at 10 uM after 24 hrs by Annexin-V-FITC and propidium iodide based flow cytometry (reference value: 2.9 %). Format: functional. For orientation: Flow cytometry measures light scatter and fluorescence of single cells or particles in a stream.

The subject of data set [11] is Jurkat. The data set can be described thus: Cell cycle arrest in UV-A irradiated human Jurkat cells assessed as accumulation at G2/M phase at 5 uM after 24 hrs by propidium iodide based flow cytometry (reference value: 10.3 %). Format: functional. The gist of the method: (§3)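 Exponentially growing Jurkat cells (5×10^5) irradiated with UV-A (365 nm lamp, 2.5 J/cm²) in presence of compound. After 24 h: fixed in ice-cold 70% ethanol, lysed with RNAse A, stained with PI (10 µg/ml), analysed by flow cytometry. Phases calculated on living cells; subG1 is hypodiploid DNA peak.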

For data set [12], the system named is Jurkat. Nature of the data set: Cell cycle arrest in UV-A irradiated human Jurkat cells assessed as accumulation at Sub G1 phase at 5 uM after 24 hrs by propidium iodide based flow cytometry (reference value: 0.1 %). Format: functional. The gist of the method:
as §3

The subject of data set [13] is Jurkat. The data set can be described thus: Cell cycle arrest in UV-A irradiated human Jurkat cells assessed as accumulation at G1 phase at 10 uM after 24 hrs by propidium iodide based flow cytometry (reference value: 64.4 %). It is filed as functional. A digest of the protocol:
as §3

The test system of data set [14] is Jurkat. The data set can be described thus: Cell cycle arrest in UV-A irradiated human Jurkat cells assessed as accumulation at Sub G1 phase at 10 uM after 24 hrs by propidium iodide based flow cytometry (reference value: 0.1 %). Format: functional. The gist of the method:
as §3

Data set [15] is described as follows: Drug uptake in endoplasmic reticulum of human NCTC-2544 cells at 10 uM after 2 hrs by fluorescence microphotography. It is filed as ADME, cell-based. To be noted: nctc-2544, 2 h. The gist of the method: as §1
The subject of data set [16] is Jurkat. Nature of the data set: Induction of apoptosis in UV-A irradiated human Jurkat cells assessed as loss of mitochondrial membrane potential after 6 hrs by cytofluorimetric analysis. Format: functional, cell-based. The gist of the method: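 Jurkat cells 6, 12 and 24 h after UV-A (2.5 J/cm²) with compound, resuspended in HBSS with JC-1 (1 μg/ml). Green (FL1) and orange (FL2) fluorescence collected by flow cytometry, ≥10000 events; cells with monomeric JC-1 counted as collapsed potential. Mean ± SEM of three experiments.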

In data set [17] the test system is Jurkat. Nature of the data set: Induction of apoptosis in UV-A irradiated human Jurkat cells assessed as increase in number of damaged lysosomes after 6 to 24 hrs by acridine orange- based flow cytometry. It is filed as functional, cell-based. The gist of the method: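 Lysosomal stability in Jurkat cells 6, 12 and 24 h after UV-A (2.5 J/cm²) with compound. Cells resuspended in RPMI-1640 with 1 µM acridine orange; flow cytometry, excitation 488 nm, emission in FL3. Mean ± SEM of three experiments.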

For data set [18], the system named is Nucleic Acid. Nature of the data set: Binding affinity to salmon testes DNA at drug/DNA ratio of 0.01 by linear dichroism analysis. Format: nucleic-acid assay. The note with it: Salmonidae. The gist of the method:
(§4)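 Flow linear dichroism in 10 mM phosphate buffer pH 7.2. Samples oriented in a rotating cylindrical cuvette (0.14 cm path, 800 rpm) at several drug/DNA ratios.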

Data set [19] relates to Nucleic Acid. Nature of the data set: Binding affinity to salmon testes DNA at drug/DNA ratio of 0.03 by linear dichroism analysis. To be noted: Salmonidae. Format: nucleic-acid assay. The gist of the method: as §4
The test system of data set [20] is Nucleic Acid. Nature of the data set: Induction of photo-induced DNA damage in Escherichia coli pBR322 DNA at drug:DNA ratio of 1:3 by agarose gel electrophoresis in presence of nitrogen flux. It is filed as nucleic-acid assay. The gist of the method: (§5)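 Supercoiled pBR322 (100 ng) in 10 mM phosphate buffer pH 7.2 irradiated with UV-A (3.75 J/cm²) at [DNA]/[drug] 1/3, with additives, under nitrogen or in deuterated buffer as stated. Aliquots then incubated at 37 °C with Fpg or Endo III. Run on 1% agarose in TAE, 80 V for 2 h, stained with ethidium bromide; Form I/II fractions from band densitometry.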

Data set [21] has as its system Nucleic Acid. The data set can be described thus: Induction of photo-induced supercoiled Escherichia coli pBR322 DNA damage at drug:DNA ratio of 1:3 by agarose gel electrophoresis in presence of mannitol. Format: nucleic-acid assay. A digest of the protocol:
as §5

The test system of data set [22] is Jurkat. Nature of the data set: Induction of lipid peroxidation in 3.75 J/cm'2 UV-A irradiated human Jurkat cells assessed as increase in TBARS formation after 24 hrs by thiobarbituric acid assay. Format: functional, cell-based. A digest of the protocol: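 Lipid peroxidation measured as MDA–thiobarbituric acid adducts, with BHT added to samples; calibrated to a 1,1,3,3-tetraethoxypropane standard curve; protein by Peterson method.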

Here are results for one compound from ChEMBL document CHEMBL2176901, “Pyrrolo[3,4-h]quinolinones a new class of photochemotherapeutic agents” (Bioorg Med Chem, 2011).

Broadly, the IC50 is the concentration needed to halve the response being measured. Low readings indicate inhibition by little substance, high ones a need for much substance.

Activity calls are given as the source filed them. The rule behind the calls is not given here.

Consider `CCOC(=O)c1c2c(c(C)n1C)-c1c(cc(S(=O)(=O)c3ccccc3)c(=O)n1C)CC2`, for which the Drug uptake entry in data set [1], in [2] and in [15] was “Active” in each case. Besides, the values for the IC50 in data set [3] and in data set [4] were 0.8 µM and 0.7 µM, respectively. Besides, the result in data set [5], in data set [6], in data set [7], in data set [8], in data set [18] and in data set [19] was inactive. Also, the outcome in [20] and in [21] was inactive. For the same compound, the viability at 5 µM in data set [9] worked out at 70.1%. In addition, the Activity is 21.4% in data set [10]; 4.2% in [11]; 10.5% in data set [12]; 39.1% in data set [13]; 43% in data set [14]; “Dose-dependent effect” in data set [22]. For the same compound, the result in [16] and in data set [17] was Active.
